Measured values from ChEMBL document CHEMBL1152595, “Synthesis and biological evaluation of 2,3,4-triarylbenzopyran derivatives as SERM and therapeutic agent for breast cancer” (Bioorg Med Chem, 2009).

Columns and labels:
[1] = tested on: Rattus norvegicus; experiment: Estrogenic agonistic activity in bilaterally ovariectomized Sprague-Dawley rat assessed as uterine weight gain at 10 mg/kg, po once daily for three days measured on day 31 of age; type: functional
Procedure, shortened: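 Immature rats dosed orally once daily for three consecutive days; vehicle-only group as control. Autopsy 24 h after last dose on day 31 of age: vaginal smear taken, uterus excised, blotted and weighed fresh. Vaginal opening, vaginal epithelial cornification and uterine weight increase scored; gain expressed as percent of vehicle control; means ± SEM, at least six per group.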

[2] = tested on: Rattus norvegicus; experiment: Estrogenic antagonistic activity in bilaterally ovariectomized Sprague-Dawley rat assessed as inhibition of ethynylesterol-induced uterine weight at 10 mg/kg, po once daily for 3 days measured on day 31 of age; type: functional
Procedure, shortened: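 Antagonism read as uterine fresh weight in rats given compound orally at 10 mg/kg/day alongside 17α-ethynylestradiol (0.02 mg/kg/day); inhibition expressed relative to the ethynylestradiol-only group; means ± SEM, at least six animals per group.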

[3] = tested on: MCF7; experiment: Antiproliferative activity against human MCF7 cells after 48 hrs by MTT assay; type: functional, cell-based
Procedure, shortened: (§1)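 MTT assay: cells seeded at 1 × 10^4 per well in DMEM with 10% FBS, left 24 h at 37 °C in CO2; compounds diluted in medium added alongside vehicle control for 48 h; MTT (5 mg/mL) added for 4 h, formazan dissolved in DMSO, absorbance read at 540 nm; IC50 in µM.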

[4] = tested on: MDA-MB-231; experiment: Antiproliferative activity against human MDA-MB-231 cells after 48 hrs by MTT assay; type: functional, cell-based; procedure, shortened: as §1
[5] = tested on: HEK293; experiment: Antiproliferative activity against human HEK293 cells after 48 hrs by MTT assay; type: cell-based; details: HEK293, 48 h; procedure, shortened: as §1
[6] = Homo sapiens, MCF7, 48 h, read-out: IC50
[7] = Homo sapiens, MDA-MB-231, 48 h, read-out: IC50

SMILES | Activity [1] | inhibition in vivo at 10 mg/kg [2] | IC50 ([3]; mcf7) | IC50 ([4]; mda-mb-231) | IC50 [5] | IC50 [3, 6] | IC50 [4, 7]
O=C1c2ccccc2O[C@@H](c2ccc(OCCN3CCCC3)cc2)[C@@H]1c1ccccc1 | 13.17% | 45.4% | Not Active | Not Active | 34 µM | – | –
Oc1ccc([C@@H]2Oc3ccccc3[C@H](c3ccc(OCCN4CCCC4)cc3)[C@H]2c2ccccc2)cc1 | 11.25% | 69.2% | – | – | 36.3 µM | 18.4 µM | 17.8 µM
CC(=O)Oc1ccc([C@@H]2Oc3ccccc3[C@H](c3ccc(OCCN(C(C)C)C(C)C)cc3)[C@H]2c2ccccc2)cc1 | 146.6% | 73.9% | Not Active | Not Active | – | – | –
COc1ccc2c(c1)OC(C)(C)C(c1ccccc1)C2c1ccc(OCCN2CCCC2)cc1 (centres undefined) [ORMELOXIFENE] | 164.3% | 77.9% | – | – | – | – | –
CC(C)N(CCOc1ccc([C@H]2c3ccccc3O[C@@H](c3ccc(O)cc3)[C@@H]2c2ccccc2)cc1)C(C)C | 225% | 69% | – | – | 20.5 µM | 6.97 µM | 7.48 µM
CC(=O)Oc1ccc([C@@H]2Oc3ccccc3[C@H](c3ccc(O)cc3)[C@H]2c2ccccc2)cc1 | 105.18% | 4.2% | Not Active | Not Active | > 100 µM | – | –
CC(=O)Oc1ccc([C@@H]2Oc3ccccc3[C@H](c3ccc(OCCN4CCCCC4)cc3)[C@H]2c2ccccc2)cc1 | 171.4% | 51.4% | – | – | 29.8 µM | 16.8 µM | 14 µM
Oc1ccc([C@@H]2Oc3ccccc3[C@H](c3ccc(OCCN4CCCCC4)cc3)[C@H]2c2ccccc2)cc1 | 28.2% | 51.5% | – | – | 38.3 µM | 7.79 µM | 8.65 µM
Oc1ccc([C@H]2c3ccccc3O[C@@H](c3ccc(O)cc3)[C@@H]2c2ccccc2)cc1 | 142.9% | 21.2% | Not Active | Not Active | > 500 µM | – | –
CC/C(=C(\c1ccccc1)c1ccc(OCCN(C)C)cc1)c1ccccc1 [TAMOXIFEN] | 208.8% | 27.4% | – | – | – | 7.65 µM | 9.86 µM
OC1c2ccccc2O[C@@H](c2ccc(OCCN3CCCC3)cc2)[C@@H]1c1ccccc1 (some centres undefined) | 124.5% | 29% | Not Active | Not Active | – | – | –
CCN(CC)CCOc1ccc([C@H]2c3ccccc3O[C@@H](c3ccc(OC(C)=O)cc3)[C@@H]2c2ccccc2)cc1 | 41.2% | 59.3% | – | Not Active | 16.1 µM | 11.7 µM | –
CC(=O)Oc1ccc([C@@H]2Oc3ccccc3[C@H](c3ccc(OCCCN(C)C)cc3)[C@H]2c2ccccc2)cc1 | 117.2% | 58.4% | – | – | 14 µM | 11 µM | 5.61 µM
CC(=O)Oc1ccc([C@@H]2Oc3ccccc3[C@H](c3ccc(OCCN4CCCCCC4)cc3)[C@H]2c2ccccc2)cc1 | 108.3% | 30.6% | Not Active | Not Active | 88.6 µM | – | –
